Experimental data taken from PMC9292889 (Clinical Pharmacology in Drug Development, 2020).
Entries after “also recorded” stand apart in the source; their conditions may differ. Marks after values point to notes of the source that are not given here.

Columns and labels:
[1] = system: multidrug and toxin extrusion protein 2‐K; settings: in vitro; cited from earlier work
[2] = system: cytochrome P450 3A4; settings: oxidative metabolism mediated by cytochrome P450 3A4; cited from earlier work
[3] = Safety and tolerability; assay type: in vivo, human; settings: for Number of subjects (%) with ≥1 AE, all causalities: single and multiple doses
Summary of the method: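 Fasted healthy Chinese adults received oral test compound (2, 4, 10 mg) or placebo, single dose on day 1 then once daily on days 4–10, blinded and randomized. TEAEs were defined as onset or worsening after dosing and coded by MedDRA term. They were tabulated by treatment, relationship to drug, day of onset and severity. Single 12-lead ECGs, supine/standing blood pressure and pulse rate, and laboratory tests were also recorded.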

[4] = Multiple-dose plasma pharmacokinetics; assay type: in vivo, human; settings: for CL/F / RA (accumulation ratio): day 10, arithmetic mean (SD), N = 8; for Ratio of dose‐normalized geometric means AUCτ,ss (90%CI) / Ratio of dose‐normalized geometric means Cmax,ss (90%CI): multiple dose, day 10
Summary of the method: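 Oral test compound (2, 4, 10 mg) was given once daily on days 4–10 after an overnight fast of at least 10 h. Plasma was sampled predose on days 4–10 to judge steady state, and at 0.5–48 h after the day-10 dose. LC-MS/MS after liquid-liquid extraction from K2EDTA plasma, validated 0.200–200.00 ng/mL. Noncompartmental AUCτ,ss, Cmax,ss, tmax, t½, CL/F and accumulation ratio were derived.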

[5] = cited from earlier work
[6] = patients weighing <40 kg; cited from earlier work
[7] = Clinical laboratory tests; assay type: in vivo, human; settings: for maximum mean decrease in ANC: day 10, 8 hours after dosing; for maximum mean decrease from baseline in ANC: day 1, 8 hours after dosing
Summary of the method: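 Randomized, subject- and investigator-blinded study in healthy Chinese adults (screening ANC ≥2000 cells/μL). Oral dose of 2, 4 or 10 mg test compound or placebo, given after an overnight fast of at least 10 h with 200 mL water, meals 3 h later. Single dose on day 1, then once daily on days 4–10. Clinical laboratory tests were run throughout, and ANC/ALC change was taken from baseline.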

[8] = system: breast cancer resistance protein; settings: in vitro; cited from earlier work
[9] = system: P‐glycoprotein; settings: in vitro; cited from earlier work
[10] = Single-dose plasma pharmacokinetics; assay type: in vivo, human; settings: for Ratio of dose‐normalized geometric means AUC0‐∞ (90%CI) / Ratio of dose‐normalized geometric means Cmax (90%CI) / half-life: day 1; for half-life / Cmax / Tmax: human, plasma; for half-life: oral, across the 2‐ to 10‐mg dose range; for Cmax / Tmax: po; for Tmax: day 1, median (range); for CL/F: day 1, arithmetic mean (SD)
Summary of the method: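 Fasted healthy Chinese adults took a single oral dose of test compound (2, 4 or 10 mg) with 200 mL water on day 1. Plasma was sampled at 0.5–48 h by LC-MS/MS (K2EDTA plasma, liquid-liquid extraction, validated 0.200–200.00 ng/mL). Noncompartmental Cmax, tmax, AUC0‑∞ and CL/F were derived. A power model gave ratios of dose-normalized geometric means against 2 mg, with 90% CI.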

[11] = system: organic anion transporter 3; settings: in vitro; cited from earlier work

CCS(=O)(=O)N1CC(CC#N)(n2cc(-c3ncnc4[nH]ccc34)cn2)C1 [Baricitinib]
transporter substrate [1]: substrate | dose identified as undergoing biotransformation [2]: < 10% | ALT increased, drug related (number of TEAEs [number of subjects with TEAEs]) ([3]; 2 mg (N = 8)): 0 | ANC decreased, drug related (number of TEAEs [number of subjects with TEAEs]) ([3]; 2 mg (N = 8)): 0 | AST increased, drug related (number of TEAEs [number of subjects with TEAEs]) ([3]; 2 mg (N = 8)): 0 | Bilirubin increased, drug related (number of TEAEs [number of subjects with TEAEs]) ([3]; 2 mg (N = 8)): 0 | ECG abnormal, drug related (number of TEAEs [number of subjects with TEAEs]) ([3]; 2 mg (N = 8)): 0 | Hypotension, drug related (number of TEAEs [number of subjects with TEAEs]) ([3]; 2 mg (N = 8)): 0 | Orthostatic hypotension, drug related (number of TEAEs [number of subjects with TEAEs]) ([3]; 2 mg (N = 8)): 0 | Overall drug related TEAEs (number of TEAEs [number of subjects with TEAEs]) ([3]; 2 mg (N = 8)): 0 (0) | Total number of TEAEs (all severities were “mild”), n, all causalities ([3]; 2 mg (N = 8)): 2 | Number of subjects (%) with ≥1 AE, all causalities ([3]; 2 mg (N = 8)): 1 (12.5) | ALT increased, drug related (number of TEAEs [number of subjects with TEAEs]) ([3]; 4 mg (N = 9)): 1 (1) | ANC decreased, drug related (number of TEAEs [number of subjects with TEAEs]) ([3]; 4 mg (N = 9)): 1 (1) | AST increased, drug related (number of TEAEs [number of subjects with TEAEs]) ([3]; 4 mg (N = 9)): 1 (1) | Bilirubin increased, drug related (number of TEAEs [number of subjects with TEAEs]) ([3]; 4 mg (N = 9)): 0 | ECG abnormal, drug related (number of TEAEs [number of subjects with TEAEs]) ([3]; 4 mg (N = 9)): 0 | Hypotension, drug related (number of TEAEs [number of subjects with TEAEs]) ([3]; 4 mg (N = 9)): 0 | Orthostatic hypotension, drug related (number of TEAEs [number of subjects with TEAEs]) ([3]; 4 mg (N = 9)): 0 | Overall drug related TEAEs (number of TEAEs [number of subjects with TEAEs]) ([3]; 4 mg (N = 9)): 3 (2) | Total number of TEAEs (all severities were “mild”), n, all causalities ([3]; 4 mg (N = 9)): 3 | Number of subjects (%) with ≥1 AE, all causalities ([3]; 4 mg (N = 9)): 2 (22.2) | ALT increased, drug related (number of TEAEs [number of subjects with TEAEs]) ([3]; 10 mg (N = 8)): 2 (2) | ANC decreased, drug related (number of TEAEs [number of subjects with TEAEs]) ([3]; 10 mg (N = 8)): 0 | AST increased, drug related (number of TEAEs [number of subjects with TEAEs]) ([3]; 10 mg (N = 8)): 1 (1) | Bilirubin increased, drug related (number of TEAEs [number of subjects with TEAEs]) ([3]; 10 mg (N = 8)): 1 (1) | ECG abnormal, drug related (number of TEAEs [number of subjects with TEAEs]) ([3]; 10 mg (N = 8)): 0 | Hypotension, drug related (number of TEAEs [number of subjects with TEAEs]) ([3]; 10 mg (N = 8)): 0 | Orthostatic hypotension, drug related (number of TEAEs [number of subjects with TEAEs]) ([3]; 10 mg (N = 8)): 1 (1) | Overall drug related TEAEs (number of TEAEs [number of subjects with TEAEs]) ([3]; 10 mg (N = 8)): 5 (4) | Total number of TEAEs (all severities were “mild”), n, all causalities ([3]; 10 mg (N = 8)): 6 | Number of subjects (%) with ≥1 AE, all causalities ([3]; 10 mg (N = 8)): 4 (50.0) | Severity of TEAEs ([3]; all TEAEs reported during the study): mild | Serious adverse events (SAEs) ([3]; during the study): no SAEs reported | 12‐lead ECG changes ([3]; following administration of baricitinib 2 to 10 mg): no clinically significant dose‐dependent ECG changes | Tolerability ([3]; single and multiple oral once‐daily doses up to 10 mg): generally well tolerated | CL/F ([4]; 2 mg once daily): 13.9 (1.66) L/h | RA (accumulation ratio) ([4]; 2 mg once daily): 1.11 (0.11) | CL/F ([4]; 4 mg once daily): 15.3 (2.64) L/h | RA (accumulation ratio) ([4]; 4 mg once daily): 1.06 (0.20) | Ratio of dose‐normalized geometric means AUCτ,ss (90%CI) ([4]; 4 mg vs 2 mg): 1.03 (0.97‐1.09) | Ratio of dose‐normalized geometric means Cmax,ss (90%CI) ([4]; 4 mg vs 2 mg): 0.99 (0.91‐1.08) | CL/F ([4]; 10 mg once daily): 13.1 (1.95) L/h | RA (accumulation ratio) ([4]; 10 mg once daily): 1.05 (0.07) | Ratio of dose‐normalized geometric means AUCτ,ss (90%CI) ([4]; 10 mg vs 2 mg): 1.07 (0.94‐1.23) | Ratio of dose‐normalized geometric means Cmax,ss (90%CI) ([4]; 10 mg vs 2 mg): 0.99 (0.81‐1.20) | AUC ([4]; human, plasma, oral, 2 mg): 146 ng·h/mL | Cmax ([4]; human, plasma, oral, 2 mg): 28.6 ng/mL | Tmax ([4]; human, plasma, oral, 2 mg): 0.5 h | half-life ([4]; human, plasma, oral, 2 mg): 5.68 h | AUC ([4]; human, plasma, oral, 4 mg): 268 ng·h/mL | Cmax ([4]; human, plasma, oral, 4 mg): 49.6 ng/mL | half-life ([4]; human, plasma, oral, 4 mg): 7.55 h | AUC ([4]; human, plasma, oral, 10 mg): 778 ng·h/mL | Cmax ([4]; human, plasma, oral, 10 mg): 138 ng/mL | half-life ([4]; human, plasma, oral, 10 mg): 7.39 h | Attainment of steady‐state plasma concentrations ([4]; once‐daily dosing days 4 through 10, predose samples): after the second day of once‐daily dosing; also recorded: after the second once‐daily dose | excreted in the urine in an unchanged form [5]: ~75% | mean renal clearance [5]: ~12 L/h^2 | oral‐dose clearance [5]: 17 L/h | mean terminal‐phase t1/2 ([5]; healthy White subjects, noncompartmental PK method): approximately 8 hours | geometric mean terminal‐phase disposition half‐life (t1/2) ([5]; healthy White volunteers): about 8 hours | t1/2 compared with adult populations [6]: substantially shorter | time for ANC and ALC values to return to baseline postdose ([7]; days 1 and 10): ≤ 24 h | maximum mean decrease in ANC ([7]; multiple dose 2 mg): 0.096 GI/L | maximum mean decrease in ANC ([7]; multiple dose 4 mg): 0.706 GI/L | maximum mean decrease in ANC ([7]; multiple dose 10 mg): 1.443 GI/L | time of increase in ALC after dosing ([7]; single and multiple doses): 16 h | time of maximum decrease in ANC after dosing ([7]; single and multiple doses): 8 h | maximum mean decrease from baseline in ANC ([7]; single dose 2 mg): 0.616 GI/L | maximum mean decrease from baseline in ANC ([7]; single dose 4 mg): 0.808 GI/L | maximum mean decrease from baseline in ANC ([7]; single dose 10 mg): 1.706 GI/L | transporter substrate [8]: substrate | transporter substrate [9]: substrate | Ratio of dose‐normalized geometric means AUC0‐∞ (90%CI) ([10]; 4 mg vs 2 mg, single dose): 1.05 (1.00‐1.11) | Ratio of dose‐normalized geometric means Cmax (90%CI) ([10]; 4 mg vs 2 mg, single dose): 1.09 (0.97‐1.22) | Ratio of dose‐normalized geometric means AUC0‐∞ (90%CI) ([10]; 10 mg vs 2 mg, single dose): 1.13 (1.01‐1.26) | Ratio of dose‐normalized geometric means Cmax (90%CI) ([10]; 10 mg vs 2 mg, single dose): 1.22 (0.94‐1.58) | half-life ([10]; mean t1/2, single dose): 5.9 to 7.4 h | half-life ([10]; t1/2, individual values, single dose): 4.5 to 11.8 h | Cmax ([10]; 2 mg): 24.6 ng/mL | Tmax ([10]; 2 mg, single oral 2 mg, N = 8): 1 h | Cmax ([10]; 4 mg): 51.3 ng/mL | Tmax ([10]; 4 mg, single oral 4 mg, N = 9): 1 h | Cmax ([10]; 10 mg): 152 ng/mL | Tmax ([10]; 10 mg, single oral 10 mg, N = 8): 0.75 h | CL/F ([10]; single oral 2 mg, N = 8): 14.5 (1.76) L/h | CL/F ([10]; single oral 4 mg, N = 8): 15.0 (2.48) ^a L/h | CL/F ([10]; single oral 10 mg, N = 8): 12.9 (1.24) L/h | transporter substrate [11]: substrate
